According to ChEMBL document CHEMBL1221342, “Synthesis and in vitro antitumor activity of new 4,5-dihydropyrazole derivatives” (Bioorg Med Chem, 2010):
pIC50: −log10 of the molar value.

Tests used:
CCRF-CEM = test: Growth inhibition of human CCRF-CEM cells after 48 hrs by SRB assay; format: functional; details: for TGI: read-out: pTGI (converted)
Outline: (§1)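 NCI 60-cell-line screen. Cells grown in RPMI1640 with 5% fetal calf serum and 2 mM L-glutamine, with inoculum density set by cell line. Preincubated 24 h, then given compound in DMSO at 10^-4 to 10^-8 M (five 10-fold steps) for 48 h continuous exposure. Growth measured by SRB protein assay. GI50, TGI and LC50 reported as –log molar.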

K562 = test: Growth inhibition of human K562 cells after 48 hrs by SRB assay; format: functional; details: K562, 48 h; for TGI: read-out: pTGI (converted); outline: as §1
MOLT-4 = test: Growth inhibition of human MOLT4 cells after 48 hrs by SRB assay; format: functional; details: MOLT-4, 48 h; for TGI: read-out: pTGI (converted); outline: as §1
[1] = Growth inhibition of human […] cells after 48 hrs by SRB assay; format: functional; details: for TGI: read-out: pTGI (converted); outline: as §1
HOP-62 = test: Growth inhibition of human HOP62 cells after 48 hrs by SRB assay; format: functional; details: HOP-62, 48 h; for TGI: read-out: pTGI (converted); outline: as §1
NCI-H322M = test: Growth inhibition of human NCI-H322M cells after 48 hrs by SRB assay; format: functional; details: for TGI: read-out: pTGI (converted); outline: as §1
NCI-H460 [2] = test: Growth inhibition of human NCI-H460 cells after 48 hrs by SRB assay; format: functional; details: NCI-H460, 48 h; for TGI: read-out: pTGI (converted); outline: as §1
NCI-H522 = test: Growth inhibition of human NCI-H522 cells after 48 hrs by SRB assay; format: functional; details: NCI-H522, 48 h; for TGI: read-out: pTGI (converted); outline: as §1
HCC 2998 = test: Growth inhibition of human HCC2998 cells after 48 hrs by SRB assay; format: functional; details: HCC 2998, 48 h; for TGI: read-out: pTGI (converted); outline: as §1
HCT-116 = test: Growth inhibition of human HCT116 cells after 48 hrs by SRB assay; format: functional; details: HCT-116, 48 h; for TGI: read-out: pTGI (converted); outline: as §1
HCT-15 = test: Growth inhibition of human HCT15 cells after 48 hrs by SRB assay; format: functional; details: HCT-15, 48 h; for TGI: read-out: pTGI (converted); outline: as §1
KM12 = test: Growth inhibition of human KM12 cells after 48 hrs by SRB assay; format: functional; details: KM12, 48 h; for TGI: read-out: pTGI (converted); outline: as §1
SW-620 = test: Growth inhibition of human SW620 cells after 48 hrs by SRB assay; format: functional; details: SW-620, 48 h; for TGI: read-out: pTGI (converted); outline: as §1
SF-268 = test: Growth inhibition of human SF268 cells after 48 hrs by SRB assay; format: functional; details: SF-268, 48 h; outline: as §1
SF-539 = test: Growth inhibition of human SF539 cells after 48 hrs by SRB assay; format: functional; details: SF-539, 48 h; for TGI: read-out: pTGI (converted); outline: as §1
U-251 = test: Growth inhibition of human U251 cells after 48 hrs by SRB assay; format: functional; details: U-251, 48 h; for TGI: read-out: pTGI (converted); outline: as §1
SK-MEL-2 = test: Growth inhibition of human SK-MEL-2 cells after 48 hrs by SRB assay; format: functional; details: SK-MEL-2, 48 h; for TGI: read-out: pTGI (converted); outline: as §1
MDA-MB-435 = test: Growth inhibition of human MDA-MB-435 cells after 48 hrs by SRB assay; format: functional; details: MDA-MB-435, 48 h; for TGI: read-out: pTGI (converted); outline: as §1
SK-MEL-5 = test: Growth inhibition of human SK-MEL-5 cells after 48 hrs by SRB assay; format: functional; details: SK-MEL-5, 48 h; for TGI: read-out: pTGI (converted); outline: as §1
UACC-62 = test: Growth inhibition of human UACC62 cells after 48 hrs by SRB assay; format: functional; details: UACC-62, 48 h; for TGI: read-out: pTGI (converted); outline: as §1
OVCAR-3 = test: Growth inhibition of human OVCAR-3 cells after 48 hrs by SRB assay; format: functional; details: OVCAR-3, 48 h; for TGI: read-out: pTGI (converted); outline: as §1
OVCAR-4 = test: Growth inhibition of human OVCAR4 cells after 48 hrs by SRB assay; format: functional; details: OVCAR-4, 48 h; for TGI: read-out: pTGI (converted); outline: as §1
OVCAR-8 = test: Growth inhibition of human OVCAR8 cells after 48 hrs by SRB assay; format: functional; details: OVCAR-8, 48 h; for TGI: read-out: pTGI (converted); outline: as §1
NCI/ADR-RES = test: Growth inhibition of human NCI/ADR-RES cells after 48 hrs by SRB assay; format: functional; details: for TGI: read-out: pTGI (converted); outline: as §1
SK-OV-3 = test: Growth inhibition of human SKOV3 cells after 48 hrs by SRB assay; format: functional; details: SK-OV-3, 48 h; for TGI: read-out: pTGI (converted); outline: as §1
786-0 = test: Growth inhibition of human 786-0 cells after 48 hrs by SRB assay; format: functional; details: 786-0, 48 h; for TGI: read-out: pTGI (converted); outline: as §1
A498 = test: Growth inhibition of human A498 cells after 48 hrs by SRB assay; format: functional; details: A498, 48 h; for TGI: read-out: pTGI (converted); outline: as §1
CAKI-1 = test: Growth inhibition of human Caki1 cells after 48 hrs by SRB assay; format: functional; details: CAKI-1, 48 h; for TGI: read-out: pTGI (converted); outline: as §1
TK-10 = test: Growth inhibition of human TK10 cells after 48 hrs by SRB assay; format: functional; details: TK-10, 48 h; for TGI: read-out: pTGI (converted); outline: as §1
PC-3 = test: Growth inhibition of human PC3 cells after 48 hrs by SRB assay; format: functional; details: PC-3, 48 h; for TGI: read-out: pTGI (converted); outline: as §1
DU-145 = test: Growth inhibition of human DU145 cells after 48 hrs by SRB assay; format: functional; details: DU-145, 48 h; for TGI: read-out: pTGI (converted); outline: as §1
BT-549 = test: Growth inhibition of human BT549 cells after 48 hrs by SRB assay; format: functional; details: BT-549, 48 h; for TGI: read-out: pTGI (converted); outline: as §1
T47D = test: Growth inhibition of human T47D cells after 48 hrs by SRB assay; format: functional; details: for TGI: read-out: pTGI (converted); outline: as §1
NCI-H460 [3] = test: Cytotoxicity against human NCI-H460 cells after 72 hrs by SRB assay; format: functional, cell-based; details: NCI-H460, 72 h
Outline: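 NCI-H460 (ATCC) cells seeded in 96-well plates in growth medium. Scalar drug concentrations added 24 h after plating, then 72 h exposure. Surviving cells stained with sulforhodamine B, OD read at 570 nm. IC50 (50% growth inhibition) fitted from dose–response curves. Mean ± SE of at least three independent experiments.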

M14 = test: Growth inhibition of human M14 cells after 48 hrs by SRB assay; format: functional; details: M14, 48 h; outline: as §1
RXF 393 = test: Growth inhibition of human RXF393 cells after 48 hrs by SRB assay; format: functional; details: RXF 393, 48 h; outline: as §1

## CCN(CC)c1ccc(C2CC(c3cc(OC)c(OC)c(OC)c3)=NN2)cc1 (stereo not given)
CCRF-CEM
  GI50: 0.2 µM
  TGI: 0.631 µM
K562
  GI50: 0.398 µM
  TGI: 12.6 µM
MOLT-4
  GI50: 1.26 µM
  TGI: 5.01 µM
[1]
  GI50: 0.398 µM
  TGI: 3.98 µM
HOP-62
  GI50: 0.316 µM
  TGI: 3.98 µM
NCI-H322M
  GI50: > 100 µM
  TGI: > 100 µM
NCI-H460 [2]
  GI50: 0.316 µM
  TGI: 12.6 µM
NCI-H522
  GI50: 0.251 µM
  TGI: 2 µM
HCC 2998
  GI50: 0.631 µM
  TGI: 7.94 µM
HCT-116
  GI50: 0.251 µM
  TGI: 1 µM
HCT-15
  GI50: 0.631 µM
  TGI: > 100 µM
KM12
  GI50: 0.398 µM
  TGI: > 100 µM
SW-620
  GI50: 0.398 µM
  TGI: > 100 µM
SF-268
  GI50: 0.794 µM
SF-539
  GI50: 0.316 µM
  TGI: 1.26 µM
U-251
  GI50: 0.398 µM
  TGI: > 100 µM
SK-MEL-2
  GI50: 1.58 µM
  TGI: > 100 µM
MDA-MB-435
  GI50: 0.158 µM
  TGI: 0.316 µM
SK-MEL-5
  GI50: 0.794 µM
  TGI: 3.16 µM
UACC-62
  GI50: 0.398 µM
  TGI: 50.1 µM
OVCAR-3
  GI50: 0.398 µM
  TGI: > 100 µM
OVCAR-4
  GI50: 1 µM
  TGI: > 100 µM
OVCAR-8
  GI50: 0.398 µM
  TGI: 7.94 µM
NCI/ADR-RES
  GI50: 0.501 µM
  TGI: > 100 µM
SK-OV-3
  GI50: 0.501 µM
  TGI: > 100 µM
786-0
  GI50: 0.158 µM
  TGI: 0.501 µM
A498
  GI50: 0.398 µM
  TGI: 0.794 µM
CAKI-1
  GI50: 0.2 µM
  TGI: 0.794 µM
TK-10
  GI50: 39.8 µM
  TGI: > 100 µM
PC-3
  GI50: 0.316 µM
  TGI: 63.1 µM
DU-145
  GI50: 0.398 µM
  TGI: 1.58 µM
BT-549
  GI50: 0.398 µM
  TGI: 5.01 µM
T47D
  TGI: > 100 µM
NCI-H460 [3]
  pIC50: 6.52

## COc1ccc(/C=C\c2cc(OC)c(OC)c(OC)c2)cc1O [COMBRETASTATIN A4]
CCRF-CEM
  GI50: 0.1 µM
  TGI: 5.01 µM
K562
  GI50: 0.0316 µM
  TGI: 2 µM
MOLT-4
  GI50: 0.1 µM
  TGI: 3.98 µM
[1]
  GI50: 0.158 µM
  TGI: 6.31 µM
HOP-62
  GI50: 0.2 µM
  TGI: 2.51 µM
NCI-H322M
  GI50: 0.0794 µM
  TGI: 79.4 µM
NCI-H460 [2]
  GI50: 0.0316 µM
  TGI: 63.1 µM
NCI-H522
  GI50: 0.0316 µM
  TGI: 3.98 µM
HCC 2998
  GI50: 0.0501 µM
  TGI: 1.26 µM
HCT-116
  GI50: 0.0316 µM
  TGI: 0.2 µM
HCT-15
  GI50: 0.0316 µM
  TGI: 10 µM
KM12
  GI50: 0.0501 µM
  TGI: 0.794 µM
SW-620
  GI50: 0.0316 µM
  TGI: 79.4 µM
SF-268
  GI50: 0.126 µM
SF-268; read-out: pTGI (converted)
  TGI: 50.1 µM
SF-539
  GI50: 0.0398 µM
  TGI: 0.2 µM
U-251
  GI50: 0.0501 µM
  TGI: 12.6 µM
M14
  GI50: 0.158 µM
M14; read-out: pTGI (converted)
  TGI: 0.251 µM
SK-MEL-2
  GI50: 7.94 µM
  TGI: 79.4 µM
MDA-MB-435
  GI50: 0.0316 µM
  TGI: 0.0794 µM
SK-MEL-5
  GI50: 0.01 µM
  TGI: 0.01 µM
UACC-62
  GI50: 0.01 µM
  TGI: 63.1 µM
OVCAR-3
  GI50: 0.0398 µM
  TGI: 0.158 µM
OVCAR-4
  GI50: 0.251 µM
  TGI: 79.4 µM
OVCAR-8
  GI50: 0.0398 µM
  TGI: 39.8 µM
NCI/ADR-RES
  GI50: 0.0631 µM
  TGI: 0.398 µM
SK-OV-3
  GI50: 31.6 µM
  TGI: > 100 µM
786-0
  GI50: 0.0199 µM
  TGI: 25.1 µM
A498
  GI50: 0.0501 µM
  TGI: 0.794 µM
CAKI-1
  GI50: 0.0398 µM
  TGI: 15.8 µM
RXF 393
  GI50: 1 µM
RXF 393; read-out: pTGI (converted)
  TGI: 79.4 µM
TK-10
  GI50: 0.631 µM
  TGI: 3.98 µM
PC-3
  GI50: 0.0398 µM
  TGI: > 100 µM
DU-145
  GI50: 0.01 µM
  TGI: > 100 µM
BT-549
  GI50: 0.01 µM
  TGI: 2 µM
T47D
  GI50: 50.1 µM
  TGI: > 100 µM
